Consider 16 compounds from ChEMBL document CHEMBL1138316, “Design, synthesis, and melatoninergic activity of new azido- and isothiocyanato-substituted indoles” (J Med Chem, 2007).

Assay type in all cases: functional
The species named for assay [1] is Xenopus laevis. As to the kind of experiment: Agonist activity at melatonin receptor in Xenopus laevis melanophores assessed as effect on pigment granule distribution at 100 uM. The essentials:
(§1)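 Agonist response in Xenopus laevis melanophores was tested up to a highest concentration of 100 µM and reported as pEC50. Values are the mean ± SEM of triplicate experiments.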

The nature of assay [2]: Antagonist activity at melatonin receptor in Xenopus laevis melanophores assessed as reduction of melatonin-induced pigment aggregation. The essentials: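 Antagonism of the melatonin response in Xenopus laevis melanophores was reported as pIC50. Values are the mean ± SEM of triplicate experiments.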
Assay [3] can be described thus: Agonist activity at melatonin receptor in Xenopus laevis melanophores assessed as effect on pigment granule distribution. The method in brief: as §1
The species entered for assay [4] is Xenopus laevis. As to the kind of experiment: Agonist activity at melatonin receptor in Xenopus laevis melanophores assessed as effect on pigment granule distribution at 100 uM relative to melatonin. The method in brief:
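In Xenopus laevis melanophores, maximal agonist action at 100 µM was expressed as a percentage of the response to 1 nM melatonin. Data come from triplicate experiments.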

Activity calls are given as the source filed them. No cut-off for these calls is given here.

Turning to `CC(=O)NCCc1c(Cc2ccccc2)[nH]c2ccccc12` [LUZINDOLE], the result in assay [1] was inactive. In addition, the “Log IC50” value in assay [2] is -5.61.
For `[N-]=[N+]=NCCCn1ccc2ccccc21`, in that order: “inactive” and -4.82.
On to `[N-]=[N+]=NCCCc1c[nH]c2ccccc12`, for which the outcome in assay [1] was inactive. The “Log IC50” value in assay [2] is recorded as -4.79.
As for `COc1ccc2[nH]cc(CCN=C=S)c2c1`, in assay [1], the result was inactive. Also, the “Log IC50” value in assay [2] is -5.47.
Consider `COc1ccc2c(ccn2CCCN=[N+]=[N-])c1`, for which the result in assay [1] was inactive. Further, in assay [2], the “Log IC50” value is listed as -4.81.
Take `[N-]=[N+]=NCCCc1cc2ccccc2[nH]1`: the result in assay [1] was inactive. For the same compound, the “Log IC50” value in assay [2] is -4.72.
With `COc1ccc2[nH]cc(CCCN=C=S)c2c1`, in assay [1], the result was inactive. The “Log IC50” value in assay [2] is given as -4.49.
Take `COc1ccc2[nH]cc(CCN=[N+]=[N-])c2c1`: in assay [1], the outcome was inactive. The “Log IC50” value in assay [2] is on record as -5.09.
For `COc1ccc2c(ccn2CCCN=C=S)c1`, in that order: “inactive” and -4.91.
Take `COc1ccc2[nH]cc(CCNC(C)=O)c2c1` [MELATONIN]: the “Log EC50” value in assay [3] was -10.07.
In the case of `COc1ccc2[nH]c(CCCN=[N+]=[N-])cc2c1`, in assay [1], the outcome was inactive. Also, the “Log IC50” value in assay [2] was -4.15.
On to `S=C=NCCCc1c[nH]c2ccccc12`, for which, in assay [2], the “Log IC50” value was -3.92. In assay [4], the Activity is 31%.
For `S=C=NCCCc1cc2ccccc2[nH]1`, in that order: -4.35 and 38%.
In the case of `COc1ccc2[nH]c(CCCN=C=S)cc2c1`, the “Log IC50” value in assay [2] is reported as -4.47. For the same compound, the Activity in assay [4] was determined as 41%.
Regarding `COc1ccc2[nH]cc(CCCN=[N+]=[N-])c2c1`, the result in assay [1] was inactive. Also, the “Log IC50” value in assay [2] is -5.03.
Consider `S=C=NCCCn1ccc2ccccc21`, for which the “Log IC50” value in assay [2] is given as -4.04. Moreover, in assay [4], the Activity worked out at 28%.
